Experimental data published in PMC7877830 (Clinical and Translational Science, 2020).
pIC50: −log10 of the molar value. “And” between values parts separate entries of the source, which are not always exact repeats. Equal entries are not always repeated. Where two headings read alike, the source gives them in different places.

Legend:
[1] = system: OATP1B1/1B3; format: in vivo, human; settings: for AUC0–16 of endogenous biomarker / AUC0–48 of endogenous biomarker / Cmax of endogenous biomarker: geometric mean (mean, %CV); for AUC0–16 ratio relative to baseline / AUC0–48 ratio relative to baseline / Cmax ratio relative to baseline: point estimate (90% CI)
In short: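 Healthy volunteers in a crossover each got a single fasting 300/120 mg dose of formulation A, B or C. Plasma (K2EDTA, stored −20 °C) drawn predose and up to 48 h. Cmax, AUC0–16 and AUC0–48 derived noncompartmentally by linear trapezoid. Predose level served as baseline; baseline AUC = baseline concentration × interval. Ratios to baseline given with 90% CI; mixed model compared A or B with C.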

[2] = system: OATP1B3; settings: as per the FDA guidance; unbound concentration in hepatic portal vein; cited from earlier work
[3] = system: OATP1B1; settings: read-out: OATP1B1 IC50, cited from earlier work
[4] = cited from earlier work
[5] = format: in vivo, human; settings: for AUC(0-t) / Cmax: human, plasma, oral; for Cmax: geometric mean (mean, %CV), healthy subjects
In short: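 Phase I single-dose complete crossover in healthy subjects, randomised to two test formulations and a reference formulation. Dosed 300/120 mg fasting in the morning, with at least 5 days washout; subjects confined ~4 days on standardized meals. Plasma (K2EDTA, stored −20 °C) sampled predose to 48 h and extracted liquid-liquid with deuterated internal standards. Calibration ~0.200–100 ng/mL; high range ~85.0–10,000 (GLE) or ~85.0–1,050 ng/mL (PIB). Noncompartmental, linear-trapezoidal analysis; BLQ set to zero.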

[6] = cited from earlier work; remark: listed apart in the source
[7] = system: OATP1B3; settings: read-out: OATP1B3 IC50; in vitro; cited from earlier work
[8] = system: OATP1B1; settings: as per the FDA guidance; unbound concentration in hepatic portal vein; cited from earlier work
[9] = cited from earlier work; remark: listed apart in the source
[10] = system: OATP1B1; settings: read-out: Km for OATP1B1; cited from earlier work
[11] = system: OATP1B1/1B3; settings: n = 56; across different ethnicities; cited from earlier work
[12] = system: OATP1B3; settings: read-out: Km for OATP1B3; cited from earlier work
[13] = after GLE/PIB 300/120 mg Formulation A
[14] = after GLE/PIB 300/120 mg Formulation B
[15] = after GLE/PIB 300/120 mg Formulation C
[16] = AUC0–16, geometric mean (mean, %CV), GLE/PIB 300/120 mg Formulation A
[17] = AUC0–16, geometric mean (mean, %CV), GLE/PIB 300/120 mg Formulation B
[18] = AUC0–16, geometric mean (mean, %CV), GLE/PIB 300/120 mg Formulation C
[19] = AUC0–48, geometric mean (mean, %CV), GLE/PIB 300/120 mg Formulation A
[20] = AUC0–48, geometric mean (mean, %CV), GLE/PIB 300/120 mg Formulation B
[21] = AUC0–48, geometric mean (mean, %CV), GLE/PIB 300/120 mg Formulation C
[22] = single dose GLE/PIB 300/120 mg Formulation A, fasting
[23] = single dose GLE/PIB 300/120 mg Formulation B, fasting
[24] = single dose GLE/PIB 300/120 mg Formulation C (reference), fasting

| Structure (SMILES) | AUC0–16 of endogenous biomarker [1, 13] | AUC0–48 of endogenous biomarker [1, 13] | Cmax of endogenous biomarker [1, 13] | AUC0–16 of endogenous biomarker [1, 14] | AUC0–48 of endogenous biomarker [1, 14] | Cmax of endogenous biomarker [1, 14] | AUC0–16 of endogenous biomarker [1, 15] | AUC0–48 of endogenous biomarker [1, 15] | Cmax of endogenous biomarker [1, 15] | AUC0–16 ratio relative to baseline [1, 13] | AUC0–48 ratio relative to baseline [1, 13] | Cmax ratio relative to baseline [1, 13] | AUC0–16 ratio relative to baseline [1, 14] | AUC0–48 ratio relative to baseline [1, 14] | Cmax ratio relative to baseline [1, 14] | AUC0–16 ratio relative to baseline [1, 15] | AUC0–48 ratio relative to baseline [1, 15] | Cmax ratio relative to baseline [1, 15] | AUC(0-t) [5, 16] | AUC(0-t) [5, 17] | further results |
| --- | --- | --- | --- | --- | --- | --- | --- | --- | --- | --- | --- | --- | --- | --- | --- | --- | --- | --- | --- | --- | --- |
| CC1=C(CCC(=O)O)c2cc3nc(cc4[nH]c(cc5[nH]c(cc1n2)c(C)c5CCC(=O)O)c(CCC(=O)O)c4C)C(CCC(=O)O)=C3C [CP‐III] | 1.20 (1.22, 19) ng·h/mL | 3.32 (3.44, 23) ng·h/mL | 0.104 (0.105, 16) ng/mL | 1.07 (1.24, 73) ng·h/mL | 2.77 (3.44, 41) ng·h/mL | 0.113 (0.116, 25) ng/mL | 1.23 (1.30, 36) ng·h/mL | 2.87 (3.23, 41) ng·h/mL | 0.115 (0.119, 26) ng/mL | 0.94 (0.84 to 1.06) | 0.86 (0.82 to 0.95) | 1.31 (1.18 to 1.46) | 0.96 (0.85 to 1.08) | 0.90 (0.80 to 1.01) | 1.34 (1.18 to 1.53) | 1.01 (0.86 to 1.20) | 0.79 (0.60 to 1.03) | 1.49 (1.24 to 1.78) |  |  |  |
| CC(C)(C)[C@@H]1NC(=O)O[C@@H]2CCC[C@H]2OC/C=C/C(F)(F)c2nc3ccccc3nc2O[C@@H]2C[C@@H](C(=O)N[C@]3(C(=O)NS(=O)(=O)C4(C)CC4)C[C@H]3C(F)F)N(C2)C1=O [GLE, glecaprevir] |  |  |  |  |  |  |  |  |  |  |  |  |  |  |  |  |  |  | 344 ng·h/mL | 1330 ng·h/mL | OATP1B3 R value [2]: 2.2; pIC50 ([3]; in vitro): 7.77; fu,p (fraction of unbound inhibitor in plasma) [4]: 0.025; share of exposure observed in the first 16 hours postdose ([5]; across formulations): 94–97%; exposures (Cmax, AUC0–16, AUC0–48) lower relative to reference formulation C ([5]; formulation A, fasting): ~ 80%; exposures (Cmax, AUC0–16, AUC0–48) lower relative to reference formulation C ([5]; formulation B, fasting): ~26%; AUC(0-t) [5, 18]: 1800 ng·h/mL; AUC(0-t) [5, 19]: 367 ng·h/mL; AUC(0-t) [5, 20]: 1370 ng·h/mL; AUC(0-t) [5, 21]: 1850 ng·h/mL; Cmax [5, 22]: 88.5 ng/mL; Cmax [5, 23]: 330 ng/mL; Cmax [5, 24]: 444 ng/mL; half-life [6]: about 6 hours; pIC50 [7]: 7.19; OATP1B1 R value [8]: 5.5 |
| COC(=O)N[C@H](C(=O)N1CCC[C@H]1c1nc2cc([C@H]3CC[C@H](c4cc5nc([C@@H]6CCCN6C(=O)[C@@H](NC(=O)OC)[C@@H](C)OC)[nH]c5cc4F)N3c3cc(F)c(N4CCC(c5ccc(F)cc5)CC4)c(F)c3)c(F)cc2[nH]1)[C@@H](C)OC [PIB, pibrentasvir] |  |  |  |  |  |  |  |  |  |  |  |  |  |  |  |  |  |  | 546 ng·h/mL | 514 ng·h/mL | pIC50 ([3]; in the presence of 4% bovine serum albumin): 5.89; exposures lower relative to reference formulation C ([5]; formulations A and B, fasting): 28–49%; AUC(0-t) [5, 18]: 977 ng·h/mL; AUC(0-t) [5, 19]: 658 ng·h/mL; AUC(0-t) [5, 20]: 622 ng·h/mL; AUC(0-t) [5, 21]: 1170 ng·h/mL; Cmax [5, 22]: 86.8 ng/mL; Cmax [5, 23]: 83.7 ng/mL; Cmax [5, 24]: 163 ng/mL; half-life [6]: ~13 h; OATP1B1 R value [8]: 1.4; RB (blood-to-plasma concentration ratio) [9]: 0.62 |
| CC1=C(CCC(=O)O)c2cc3nc(cc4[nH]c(cc5[nH]c(cc1n2)c(CCC(=O)O)c5C)c(CCC(=O)O)c4C)C(CCC(=O)O)=C3C [CP‐I, coproporphyrin (CP)‐I] | 8.98 (9.10, 16) ng·h/mL | 25.4 (25.6, 12) ng·h/mL | 0.726 (0.740, 21) ng/mL | 11.7 (11.9, 23) ng·h/mL | 28.2 (28.5, 18) ng·h/mL | 1.19 (1.24, 26) ng/mL | 13.2 (13.3, 16) ng·h/mL | 30.3 (30.6, 13) ng·h/mL | 1.44 (1.48, 23) ng/mL | 0.97 (0.89 to 1.06) | 0.91 (0.85 to 0.97) | 1.25 (1.12 to 1.41) | 1.25 (1.18 to 1.32) | 1.01 (0.96 to 1.06) | 2.05 (1.81 to 2.32) | 1.39 (1.29 to 1.51) | 1.07 (1.02 to 1.13) | 2.44 (2.11 to 2.82) |  |  | Km [10]: 0.13 µM; baseline plasma concentration ([1]; mean and SD, predose, all study periods): 0.59 ± 0.09 ng/mL and 0.90 ± 0.14 nM; baseline plasma concentration, previously reported range [11]: 0.5 to 1.5 nM; Km [12]: 3.95 µM |
